Experimental findings from ChEMBL document CHEMBL3272023, “Metabolic formation and synthesis of 1-(3-chlorophenyl)-2(4-hydroxyphenyl)-1-methyl-2(2 pyridine)ethanol. A potential hypocholesteremic agent” (J Med Chem, 1976) are described below.

Structures are written as SMILES.

Common to all, as to conditions: in vivo
Data set [1] can be described thus: Drug excretion in Sprague-Dawley rat assessed as radioactivity in urine at 1.71 uCi, ip measured on day 1. It counts as ADME, organism-based. In short, it runs like this:
(§1)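 Three male rats (250 ± 10 g), each in its own metabolic cage with diet and water ad libitum, given 40 mg/kg ³H-labelled drug (1.71 µCi) ip as 1 ml aqueous 0.26% Tween 80 suspension. Urine and feces collected at 11 h, then daily for 13 days. Feces air-dried, powdered, oxidized and counted. Tissues assayed after sacrifice on day 14.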

Data set [2] can be described thus: Drug metabolism in Sprague-Dawley rat urine at 15.6 uCi, ip using hexane-chloroform-acetic acid at 6:3:1 ratio TLC system I. Format: ADME, organism-based. In short, it runs like this:
(§2)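 Urine from two rats (250 g) given 300 mg/kg (15.6 µCi) ip was examined by TLC, directly and before/after enzymatic hydrolysis (pH 5.8, 37°, 72 h). Standards were located by fluorescence quenching. Radioactivity was measured by scintillation counting of 0.5-cm silica gel strips scraped from the plates.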

The nature of data set [3]: Drug excretion in Sprague-Dawley rat assessed as radioactivity in feces at 1.71 uCi, ip measured on day 13. Format: ADME, organism-based. In short, it runs like this:
as §1

A short description of data set [4]: Drug metabolism in Sprague-Dawley rat urine at 15.6 uCi, ip using benzene-methanol at 8:2 ratio TLC system II. Format: ADME, organism-based. In short, it runs like this: as §2
Data set [5] in a line: Retardation factor of the compound in Sprague-Dawley rat urine at 15.6 uCi, ip using hexane-chloroform-acetic acid at 6:3:1 ratio TLC system I. Format: physicochemical, organism-based. The essentials:
as §2

The nature of data set [6]: Drug excretion in Sprague-Dawley rat assessed as radioactivity in urine at 1.71 uCi, ip measured on day 7. Format: ADME, organism-based. The essentials: as §1
Data set [7] in a line: Drug excretion in Sprague-Dawley rat assessed as radioactivity in feces at 1.71 uCi, ip measured on day 1.
Data set [8] in a line: Drug metabolism in Sprague-Dawley rat urine at 15.6 uCi, ip using Et2O TLC system. Format: ADME, organism-based. In short, it runs like this:
as §2

Data set [9] can be described thus: Drug metabolism in Sprague-Dawley rat urine assessed as hydroxylated 2-benzylpyridine at 15.6 uCi, ip by gas chromatography-mass spectrometry. It counts as ADME, organism-based. In short, it runs like this:
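Two rats (250 g) dosed ip at 300 mg/kg (15.6 µCi). Urine hydrolysed at pH 5.8, 37°, 72 h with Helix pomatia glucuronidase/arylsulfatase or bovine liver β-glucuronidase. Preparative TLC in system II; the radioactive band at Rf 0.6 extracted into Et2O and silylated (bis(trimethylsilyl)acetamide/triethylamine). GLC on 3% SE-30, fractions counted, radioactive peak sent to MS.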

The nature of data set [10]: Drug excretion in Sprague-Dawley rat assessed as total radioactivity in feces at 1.71 uCi, ip. It counts as ADME. The essentials: as §1

On to `CC(O)(c1cccc(Cl)c1)C(c1ccccc1)c1ccccn1` (stereo not given), for which the Drug excretion in data set [1] is on record as 5%; in [3], below 1%; in data set [6] it was below 1%; in [7], 7%; in data set [10] it was 25%. Moreover, the Drug metabolism result in data set [2] was “metabolite_notdetected”; in data set [4] it was “metabolite_detected”; in [8], “metabolite_detected”; in data set [9], “metabolite_detected”. Further, the Rf in data set [5] amounted to 0.56.
